Key:
[1] = tested on: MCF7; assay: Cytotoxicity against human MCF7 cells assessed as reduction in cell viability after 72 hrs by MTT assay; type: functional, cell-based; conditions: MCF7, 72 h
Outline: (§1)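 MCF-7 and HepG2 cells in exponential growth were trypsinized and seeded at 1000–2000 cells/well, then incubated 24 h at 37 °C. Compound exposure was 72 h at 0.1, 10, 100 and 1000 μM. Cells took up 5% MTT for 2 h, and formazan was dissolved in acidified isopropanol for 30 min at room temperature. A570 was read, viability expressed as % of control, and IC50 obtained by curve fitting.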

[2] = tested on: HepG2; assay: Cytotoxicity against human HepG2 cells assessed as reduction in cell viability after 72 hrs by MTT assay; type: functional, cell-based; conditions: HepG2, 72 h; outline: as §1

| SMILES | IC50 [1] [µM] | IC50 [2] [µM] |
| --- | --- | --- |
| NS(=O)(=O)c1ccc(-n2ncc3c(=O)[nH]c(-c4ccc(F)cc4)nc32)cc1 | 38 | 2.66 |
| NS(=O)(=O)c1ccc(-n2ncc3c(=O)[nH]c(-c4ccccc4)nc32)cc1 | > 100 | 77.6 |
| Nc1ncnc2c1cnn2-c1ccc(S(N)(=O)=O)cc1 | 40.7 | 95.5 |
| NC(=O)c1cnn(-c2ccc(S(N)(=O)=O)cc2)c1N | > 100 | > 100 |
| COc1cccc2c1C(=O)c1c(O)c3c(c(O)c1C2=O)C[C@@](O)(C(=O)CO)C[C@@H]3O[C@H]1C[C@H](N)[C@H](O)[C@H](C)O1 [DOXORUBICIN] | 1.02 | 0.9 |
